Drawing on ChEMBL document CHEMBL4425094, “Novel Benzo[a]quinolizidine Analogs Induce Cancer Cell Death through Paraptosis and Apoptosis” (J Med Chem, 2016), this text covers Activity for one compound.

Active and inactive are the calls of the source. The rule behind the calls is not given here.

In data set [1] the test system is PC-3. The data set can be described thus: Induction of autophagy in human PC3 cells assessed as increase in p62/SQSTM1 expression after 4 hrs by Western blot analysis. Format: functional, cell-based. In a few lines: (§1)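 PC3 cells in RPMI 1640 with 10% FBS, treated with compound for timed intervals. DMSO vehicle control. Lysis in RIPA buffer, 40 μg protein per lane on SDS-PAGE, transfer to nitrocellulose. Primary antibodies overnight at 4 °C, HRP-secondary 45 min, ECL detection. GAPDH or β-actin used as loading control.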
Background: In western blotting, separated proteins are transferred to a membrane and probed.

For data set [2], the system named is PC-3. The data set can be described thus: Induction of apoptosis in human PC3 cells assessed as late apoptotic cells at 1 uM after 24 hrs by Annexin V-FITC/propidium iodide based flow cytometric analysis (reference value: 1.1 %). Format: functional. In a few lines:
(§2)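 PC3 cells exposed to 0.5, 1 or 2 μM for 24 h, then stained with Annexin V-FITC and PI and analyzed by FACSCalibur flow cytometry. Populations assigned as necrotic (Annexin V−/PI+), late apoptotic (double positive), normal (Annexin V−/PI−) and early apoptotic (Annexin V+/PI−). DMSO vehicle control.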
On the technique in general: Flow cytometry measures light scatter and fluorescence of single cells or particles in a stream.

In data set [3] the test system is PC-3. As to the kind of experiment: Cytotoxicity in human PC3 cells assessed as reduction in cell viability after 24 hrs in presence of AcT-D by MTT assay. Format: functional, cell-based. The gist of the method:
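PC3 cells pretreated with 10 μM actinomycin D or 5 μM cycloheximide, then treated with compound for 24 h. Viability by MTT at 570 nm. Vacuolation imaged by phase-contrast microscopy.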

Data set [4] has as its system PC-3. As to the kind of experiment: Induction of apoptosis in human PC3 cells assessed as early apoptotic cells at 0.5 uM after 24 hrs by Annexin V-FITC/propidium iodide based flow cytometric analysis (reference value: 2.3 %). The class given is functional. The gist of the method: as §2
Data set [5] is described as follows: Toxicity in athymic Balb/c mouse assessed as body weight loss at 15 mg/kg, ip administered every 2 days for 18 days. The class given is organism-based. The conditions noted are these: in vivo. The gist of the method:
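Male athymic BALB/c-nu mice bearing subcutaneous PC3M-luc-C6 xenografts, n = 5 per group. Dosing was 15 mg/kg i.p. every 2 days for 18 days versus placebo and docetaxel 15 mg/kg groups. Body weight was recorded over the treatment period.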

In data set [6] the test system is PC-3. As to the kind of experiment: Cytotoxicity against human PC3 cells transfected with LC3-targeting siRNA assessed as reduction in cell viability at 1 uM after 24 hrs by Western blot analysis. Format: functional, cell-based. The gist of the method:
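PC3 cells plated at 20−30% confluence and transfected 24 h later with 50 nM LC3-targeting or scramble siRNA. After 48 h, cells were exposed to 1 μM compound for a further 24 h. Read-out by Western blot and phase-contrast imaging.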

Data set [7] relates to PC-3. As to the kind of experiment: Induction of apoptosis in human PC3 cells assessed as PARP cleavage after 24 hrs by Western blot analysis. Format: functional, cell-based. In a few lines:
as §1

The subject of data set [8] is PC-3. As to the kind of experiment: Induction of cytoplasmic vacuolation in human PC3 cells at 1 uM after 24 hrs by phase-contrast microscopic analysis. The class given is functional, cell-based. The gist of the method:
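PC3 cells in RPMI 1640 with 10% FBS at 37 °C, 5% CO2, treated with 1 μM agent for 0−24 h; DMSO vehicle control. Vacuole appearance, size and number followed over time by phase-contrast microscopy at constant magnification.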

In data set [9] the test system is PC-3. As to the kind of experiment: Induction of endoplasmic reticulum derived cytoplasmic vacuole formation in human PC3 cells after 4 to 8 hrs by ER-tracker staining based fluorescence microscopy. Format: functional, cell-based. The gist of the method: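 PC3 cells incubated with vehicle or agent for 0, 4 or 8 h. They were then stained at 37 °C for 15 min with ER-Tracker (1:3000) plus 10 μg/mL Hoechst 33342, washed with PBS and imaged by fluorescence/confocal microscopy.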

The test system of data set [10] is PC-3. As to the kind of experiment: Induction of vacuolization in human PC3 cells in presence of CHX after 24 hrs by phase-contrast microscopic analysis. Format: functional, cell-based. In a few lines: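 PC3 cells pretreated with 10 μM actinomycin D or 5 μM cycloheximide, then treated with agent for 24 h. Vacuolization imaged by phase-contrast microscopy; viability by MTT.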

Regarding `Cc1cc(C)cc(COc2cc3c(cc2OCc2cc(C)cc(C)c2)[C@@H]2C[C@H](O)C[C@@H](C)N2CC3)c1` (racemic), the result in the data set with PC-3 [1], in the data set on PC-3 [3], in the data set on PC-3 [6] and with PC-3 [10] was inactive. The Activity in the data set with PC-3 [2] is 2.6%; in the data set with PC-3 [4], 2.5%; in data set [5], 16.3 g. Moreover, the outcome in the data set on PC-3 [7], in the data set on PC-3 [8] and in the data set on PC-3 [9] was Active.
